Source: ChEMBL document CHEMBL2331388, “Flavone tetraglycosides and benzyl alcohol glycosides from the Mongolian medicinal plant Dracocephalum ruyschiana” (J Nat Prod, 2013)

System: Radical scavenging activity
Experiment: Antioxidant activity assessed as DPPH radical scavenging activity after 30 mins by microplate reader
Type: functional
Outline: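 Modified Mensor method. Sample in absolute MeOH at several concentrations mixed 1:1 with 0.06 mM DPPH in MeOH (100 μL each). Absorbance read at 510 nm at exactly 30 min, then percent inhibition calculated. IC50 taken as the concentration scavenging 50% of DPPH radicals. Triplicate runs. Rutin and Trolox used as reference standards.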

| SMILES | IC50 [µg/mL] | IC50 (read-out: IC50) [µM] |
| --- | --- | --- |
| Oc1ccc(Cc2ccc(O)cc2)cc1 | > 200 | – |
| OC[C@H]1O[C@@H](OCc2ccccc2)[C@H](O)[C@@H](O)[C@@H]1O | – | 223 |
| O=C(/C=C/c1ccc(O)cc1)O[C@@H]1C[C@](O)(C(=O)O)C[C@@H](OC(=O)/C=C/c2ccc(O)c(O)c2)[C@H]1O | – | 57.4 |
| COc1ccc(-c2cc(=O)c3c(O)cc(O[C@@H]4O[C@H](CO[C@@H]5O[C@@H](C)[C@H](O)[C@@H](O)[C@H]5O)[C@@H](O)[C@H](O)[C@H]4O[C@@H]4O[C@H](CO)[C@@H](O)[C@H](O)[C@H]4O[C@@H]4O[C@H](CO)[C@@H](O)[C@H](O)[C@H]4O)cc3o2)cc1 | > 200 | – |
| COc1ccc(-c2cc(=O)c3c(O)cc(O[C@@H]4O[C@H](CO[C@@H]5O[C@@H](C)[C@H](O)[C@@H](O)[C@H]5O)[C@@H](O)[C@H](O)[C@H]4O[C@@H]4O[C@H](CO)[C@@H](O)[C@H](OC(C)=O)[C@H]4O[C@@H]4O[C@H](CO)[C@@H](O)[C@H](O)[C@H]4O)cc3o2)cc1 | > 200 | – |
| COc1ccc(-c2cc(=O)c3c(O)cc(O[C@@H]4O[C@H](CO[C@@H]5O[C@@H](C)[C@H](O)[C@@H](O)[C@H]5O)[C@@H](O)[C@H](O)[C@H]4O[C@@H]4O[C@H](COC(C)=O)[C@@H](O)[C@H](O)[C@H]4O[C@@H]4O[C@H](CO)[C@@H](O)[C@H](O)[C@H]4O)cc3o2)cc1 | > 200 | – |
| COc1ccc(-c2cc(=O)c3c(O)cc(O[C@@H]4O[C@H](CO[C@@H]5O[C@@H](C)[C@H](O)[C@@H](O)[C@H]5O)[C@@H](O)[C@H](O)[C@H]4O[C@@H]4O[C@H](COC(C)=O)[C@@H](O)[C@H](O)[C@H]4O[C@@H]4O[C@H](CO)[C@@H](O)[C@H](O)[C@H]4O)cc3o2)cc1O | > 200 | – |
| CC(=O)OC[C@H]1O[C@@H](O[C@H]2[C@H](Oc3cc(O)c4c(=O)cc(-c5ccc(O)cc5)oc4c3)O[C@H](CO[C@@H]3O[C@@H](C)[C@H](O)[C@@H](O)[C@H]3O)[C@@H](O)[C@@H]2O)[C@H](O[C@@H]2O[C@H](CO)[C@@H](O)[C@H](O)[C@H]2O)[C@@H](O)[C@@H]1O | > 200 | – |
| COc1ccc(-c2cc(=O)c3c(O)cc(O[C@@H]4O[C@H](CO[C@@H]5O[C@@H](C)[C@H](O)[C@@H](O)[C@H]5O)[C@@H](O)[C@H](O)[C@H]4O[C@@H]4O[C@H](CO)[C@@H](O)[C@H](O)[C@H]4O[C@@H]4O[C@H](CO)[C@@H](O)[C@H](O)[C@H]4O)cc3o2)cc1O | > 200 | – |
| C[C@@H]1O[C@@H](OC[C@H]2O[C@@H](OCc3ccccc3)[C@H](O)[C@@H](O)[C@@H]2O)[C@H](OC(=O)/C=C/c2ccc(O)cc2)[C@H](O)[C@H]1O | > 200 | – |
| C[C@@H]1O[C@@H](OC[C@H]2O[C@@H](OCc3ccccc3)[C@H](O)[C@@H](O)[C@@H]2O)[C@H](OC(=O)/C=C\c2ccc(O)cc2)[C@H](O)[C@H]1O | > 200 | – |
| C[C@@H]1O[C@@H](OC[C@H]2O[C@@H](OCc3ccccc3)[C@H](O)[C@@H](O)[C@@H]2O)[C@H](O)[C@H](O)[C@H]1OC(=O)/C=C/c1ccc(O)cc1 | > 200 | – |
| C[C@@H]1O[C@@H](OC[C@H]2O[C@@H](Oc3ccc(COC(=O)c4ccccc4)cc3)[C@H](O)[C@@H](O)[C@@H]2O)[C@H](O)[C@H](O)[C@H]1O | > 200 | – |
| CC(O)(CC(=O)O)CC(=O)OCc1ccc(O[C@@H]2O[C@H](CO)[C@@H](O)[C@H](O)[C@H]2O)cc1 (stereo partly specified) | > 200 | – |
| COc1cc([C@H]2Oc3c(OC)cc(CCCO)cc3[C@@H]2CO)ccc1O[C@@H]1O[C@H](CO)[C@@H](O)[C@H](O)[C@H]1O | > 200 | – |
| O=C(O)/C=C\c1ccc(O)cc1 | > 200 | – |

| SMILES | IC50 [µg/mL] | IC50 (read-out: IC50) [µM] |
| --- | --- | --- |
| O=C(/C=C/c1ccc(O)c(O)c1)O[C@@H]1C[C@](O)(C(=O)O)C[C@@H](OC(=O)/C=C/c2ccc(O)c(O)c2)[C@H]1O | – | 32.4 |
| O=C(/C=C/c1ccc(O)c(O)c1)O[C@@H]1[C@H](O)C[C@@](O)(C(=O)O)C[C@H]1OC(=O)/C=C/c1ccc(O)c(O)c1 | – | 28.9 |
| COc1cc([C@H]2Oc3c(OC)cc(CCCO)cc3[C@@H]2CO[C@@H]2O[C@H](CO)[C@@H](O)[C@H](O)[C@H]2O)ccc1O | – | 284 |
| O=Cc1ccc(O)cc1 [4-HYDROXYBENZALDEHYDE] | > 200 | – |
| O=c1c(O[C@@H]2O[C@H](CO)[C@@H](O)[C@H](O)[C@H]2O)c(-c2ccc(O)cc2)oc2cc(O)cc(O)c12 [ASTRAGALIN] | > 200 | – |
| O=C(/C=C/c1ccc(O)c(O)c1)O[C@@H]1C[C@](O)(C(=O)O)C[C@@H](O)[C@H]1O [CHLOROGENIC ACID] | – | 45.5 |
| C=CCc1ccc(O[C@@H]2O[C@H](CO)[C@@H](O)[C@H](O)[C@H]2O)c(OC)c1 [CITRUSIN C] | – | 328 |
| O=C(O)/C=C/c1ccc(O)cc1 [COUMARIC ACID] | > 200 | – |
| COc1cc(/C=C/C(=O)O)ccc1O [FERULATE] | – | 62.4 |
| C[C@@H]1O[C@@H](OC[C@H]2O[C@@H](OCc3ccccc3)[C@H](O)[C@@H](O)[C@@H]2O)[C@H](O)[C@H](O)[C@H]1O [HYDRANGEIFOLIN I] | > 200 | – |
| O=c1c(O[C@@H]2O[C@H](CO)[C@@H](O)[C@H](O)[C@H]2O)c(-c2ccc(O)c(O)c2)oc2cc(O)cc(O)c12 [ISOQUERCETIN] | – | 60.6 |
| COC(=O)/C=C/c1ccc(O)cc1 [METHYL P-HYDROXYCINNAMATE] | > 200 | – |
| O=C(O)[C@H]1O[C@@H](Oc2c(-c3ccc(O)c(O)c3)oc3cc(O)cc(O)c3c2=O)[C@H](O)[C@@H](O)[C@@H]1O [QUERCETIN GLUCURONIDE] | – | 37.2 |
| C[C@@H]1O[C@@H](OC[C@H]2O[C@@H](Oc3c(-c4ccc(O)c(O)c4)oc4cc(O)cc(O)c4c3=O)[C@H](O)[C@@H](O)[C@@H]2O)[C@H](O)[C@H](O)[C@H]1O [RUTIN] | – | 38.7 |
| Cc1c(C)c2c(c(C)c1O)CCC(C)(C(=O)O)O2 (stereo unspecified) [TROLOX] | – | 25.9 |
